SUMO1 PPI mod = modulators of SUMO1 protein-protein interactions, primary screen, biochemical, uHTS; inhibition, % at 20 µM; actives 0.33% (n = 360,000); Small ubiquitin-related modifier 1 (Homo sapiens), P63165; AID 602429, 2012; SUMO1 binding to a labelled peptide, TR-FRET, 1 h; in the data active = inhibition above about 37%
Target sequence (P63165 whole entry, looked up): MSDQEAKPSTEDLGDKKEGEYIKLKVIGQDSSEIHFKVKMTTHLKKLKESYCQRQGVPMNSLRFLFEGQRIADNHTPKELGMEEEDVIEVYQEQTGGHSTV
STEP inh = STEP phosphatase inhibitors, primary screen, biochemical, fluorescence intensity, uHTS; Tyrosine-protein phosphatase non-receptor type 5 (Homo sapiens), P54829; recombinant STEP, OMFP fluorogenic substrate; inhibition, % at 20 µM; actives 0.25% (n = 360,000); AID 588621, 2011;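 active = inhibition at 20 µM, scaled per plate between control wells, above about 37%, limit read from the data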;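 note: 0% = DMSO with enzyme and substrate and 100% = substrate only without enzyme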
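Assay system: isolated STEP enzyme. Buffer or medium: pH 6.0 Bis-Tris with DTT and Tween 20. Also added: fluorogenic phosphatase substrate OMFP at 25 µM final. Dosing: 20 µM, 1% DMSO. Timing: 20 min reaction, room temperature, in the dark. Measured by: fluorescence intensity, excitation 480 nm, emission 540 nm. Evaluation: normalized % inhibition.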
LMPTP inh = LMPTP phosphatase inhibitors, primary screen, biochemical, fluorescence intensity, uHTS | Low molecular weight phosphotyrosine protein phosphatase (Homo sapiens), P24666 | recombinant LMPTP-A, OMFP fluorogenic substrate | inhibition, % at 20 µM | actives 0.22% (n = 360,000) | AID 651560, 2012;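 active = compounds that cut the enzyme signal by at least half of the control window in the single-dose screen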;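 note: plate controls were DMSO wells with enzyme plus substrate for no effect and substrate without enzyme for full effect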
Target sequence (P24666 whole entry, looked up): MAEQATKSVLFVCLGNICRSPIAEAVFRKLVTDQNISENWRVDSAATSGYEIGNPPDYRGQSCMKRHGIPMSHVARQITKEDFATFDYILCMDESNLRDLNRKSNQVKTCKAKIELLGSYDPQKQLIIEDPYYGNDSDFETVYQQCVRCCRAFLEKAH
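Assay system: LMPTP-A phosphatase enzyme | Input: 0.625 nM enzyme | Also added: Fluorogenic phosphatase substrate OMFP at 400 µM final | Compound dosing: One test concentration per compound, 20 µM, with 3% DMSO overall | Schedule: 50 min enzyme reaction at room temperature, protected from light | Signal: Fluorescence intensity | Benchmarks: no-enzyme and uninhibited controls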
Scp1 inh = Scp-1 phosphatase inhibitors, primary screen, biochemical, colorimetric, uHTS; actives 0.88% (n = 340,000); Recombinant Scp1, phosphopeptide, malachite green phosphate absorbance; inhibition, % at 20 µM; AID 493091, 2011;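 active = inhibition above about 50% at 20 µM, limit read from the data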;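 note: plate controls were DMSO wells with enzyme for no effect and wells lacking enzyme for full effect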
Target sequence (Q9GZU7 76-261 limits assumed): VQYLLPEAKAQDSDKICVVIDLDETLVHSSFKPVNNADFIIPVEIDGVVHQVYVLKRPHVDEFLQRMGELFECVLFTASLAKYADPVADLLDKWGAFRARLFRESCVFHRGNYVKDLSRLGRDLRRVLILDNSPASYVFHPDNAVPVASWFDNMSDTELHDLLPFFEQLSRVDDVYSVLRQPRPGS
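System: SCP-1 catalytic domain; Reagent: Phospho 17-mer peptide substrate; Doses: one concentration, 20 µM, with 1.0% DMSO; Incubation: 45 min room-temperature reaction, 5 min colour, 30 min stabiliser; Signal: Phosphate-binding colour reagent, absorbance read at 630 nm.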
DNMT1 inh = human DNMT1 methyltransferase inhibitors, primary screen, biochemical, molecular beacon, fluorescence, HinP1I cleavage, uHTS. actives 0.83% (n = 360,000). DNA (cytosine-5)-methyltransferase 1 (Homo sapiens), P26358. inhibition (reported as % activation of signal), % at 10 µM. AID 588458, 2011; in the data active = inhibition above about 50%
GRK2 inh = compounds blocking aptamer binding on GRK2 – biochemical, human GRK2, bead flow cytometry, HTS, primary screen. inhibition of aptamer binding, % at 10 µM. FAM-aptamer displacement from GRK2. Beta-adrenergic receptor kinase 1 (Homo sapiens), P25098. AID 488847, 2010. actives 0.59% (n = 330,000);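 active = inhibition of aptamer binding above 40%, roughly 3 SD of noise, on plates passing a quality check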;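 note: median bead fluorescence of bound FAM aptamer so fluorescent compounds give negative values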
Scp1 confirm = Scp-1 phosphatase inhibitors, retest, confirmation, biochemical, colorimetric, single concentration; recombinant SCP-1 catalytic domain, phosphate release, malachite green absorbance; actives 61% (n = 2,500); shares compounds with Scp1 inh; inhibition, % at 20 µM; AID 540281, 2011;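 note: plate controls were DMSO with enzyme for no effect and buffer wells lacking enzyme for full effect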
MG interference = colorimetric readout interference by compounds, confirmation, artefact control for Scp-1 inhibitor project, biochemical, single concentration; shares compounds with Scp1 inh; Colorimetric interference counterscreen, malachite green absorbance 630 nm; apparent inhibition (interference), % at 20 µM; 2,500 tested, under 10 active; AID 540313, 2011;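 note: compounds added after enzyme reaction finished so only phosphate colour detection is probed; plate controls were DMSO wells with completed Scp-1 reaction for no effect and substrate wells lacking enzyme for full effect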
Scp-1 Tm shift = Scp-1 binding by thermal shift, confirmation, orthogonal assay for Scp-1 inhibitor project, biophysical, differential scanning fluorimetry; shares compounds with Scp1 inh; Recombinant SCP1, Sypro Orange thermal shift Tm; thermal shift relative to vanadate control, % at 40 µM; actives 25% (n = 1,500); AID 540329, 2011;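 active = substances whose mean melting-temperature shift, as a percentage of the reference inhibitor's shift, reaches about 5.3%, limit read from the data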;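 note: 0% = Tm of DMSO wells and 100% = Tm with sodium orthovanadate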
Numbers without * were called inactive; . = no result given. Shown are actives, neighbours in structure and some others; about 2.1% of the full set was active somewhere.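 Rule for the calls, unless noted: active = inhibition of at least 30% at 20 µM; inactive = the rest.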

SMILES	SUMO1 PPI mod	STEP inh	LMPTP inh	Scp1 inh	DNMT1 inh	GRK2 inh	Scp1 confirm	MG interference	others
Cc1ccc(NC(=O)c2cn(-c3cccc(C)n3)cn2)cc1	1	0	-2	67*	-1	3	-6	-13
C=C1c2cccc(OC)c2O[C@H](C(=O)OCC)[C@@H]1CC(CC)CCCC (stereo partly drawn)	5	0	2	94*	5	39	34*	-23	Scp-1 Tm shift=-11
COc1cccc2cc(C(=O)CS(=O)(=O)c3ccc(C)cc3)c(=O)oc12	-19	1	0	66*	6	3	-7	-19
Cc1ccc2c(=O)c(C(=O)c3ccc(F)cc3)cn(CC(=O)NCc3ccco3)c2n1	6	6	1	61*	15	17	52*	-15	Scp-1 Tm shift=-2
CCC1(c2ccccc2)NC(=O)N(CC(=O)Nc2ccccc2C(=O)N2CCCCC2)C1=O (stereo not drawn)	-2	-1	-1	1	-2	0	.	.
CCCCN(C(=O)C1CC(=O)N(Cc2ccc(C)cc2)C1)c1c(N)n(CC(C)C)c(=O)[nH]c1=O (stereo not drawn)	-1	-2	-1	-7	0	0	-11	-6
O=C(CSc1nnc(-c2cccnc2)n1-c1ccccc1)N1CCN(c2ccc(F)cc2)CC1	0	4	-1	-6	-1	0	.	.
Cc1ccc(S(=O)(=O)NC(=O)c2ccc(-c3ccc(C)c4ccccc34)o2)cc1	-3	4	0	61*	24	0	77*	-4	Scp-1 Tm shift=2
C[C@H](CO)N1C[C@H](C)[C@@H](CN(C)S(=O)(=O)c2ccc(F)cc2)Oc2ccc(NC(=O)c3ccncc3)cc2C1=O	-5	-2	-3	59*	0	1	7	-11
CCOCc1cnc(C)nc1NCC(=O)c1c(C)n(C)c2ccc(OC)cc12	1	-4	0	51*	1	.	1	-6
O=C1NC(=Nc2ccccc2)S/C1=C\c1cccnc1	-17	6	4	67*	1	1	10	-4
O=C(CCC1CCCCC1)NC1CCCCC1	0	-3	-2	-6	-3	2	.	.
C[C@]12CCC3C(CC=C4C[C@@H](O)CC[C@@]43C)C1CCC2[C@]1(C)CCC(=O)O1 (stereo partly drawn)	3	-3	-1	58*	-1	1	-2	-12
Cc1ccc(CNC(=O)Cn2ccc(NC(=O)OCc3ccccc3)nc2=O)o1	6	-2	-3	-8	-2	3	-5	-11
O=C(N/N=C/c1ccc2c(c1)OCO2)c1ccc(COCC(F)(F)C(F)F)cc1	6	9	25	72*	7	0	77*	-11	Scp-1 Tm shift=-12
COC(=O)c1cc(Nc2cc(C)c3c(O)cccc3n2)cc(C(=O)OC)c1	9	2	43	0	-14	1	.	.
C(=C\c1ccccc1)/CN1CCN(Cc2nc(Cc3ccccc3)no2)CC1	-3	-2	-1	53*	10	0	-6	-4
COc1cccc(CN(C)C(=O)CSCC(=O)Nc2cc(C)on2)c1OC	-52	-2	-8	-9	-1	0	.	.
CCc1nc2ccc(C(=O)N3CCN(C(C)=O)CC3)cn2c1N(C=O)Cc1ccc(OC)cc1	4	-2	-1	.	0	.	.	.
